# Data: PubChem BioAssay AID1483 (NMMLSC, 2009)
# The other results are listed elsewhere or left out. Values without a mark were called inactive.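 The calls were made as follows: active = fluorescence beyond the plate control mean plus 3 SD, with a fluorescence-to-maximum score over 2 (cut at about 25 in these data); inactive = the rest.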
# Assay: green-channel fluorescence of compounds in CCRF-Adr cells – cell-based, 488/530 nm, flow cytometry, artefact control for ABC transporter inhibitor project, confirmation (AID 1483)
# Settings: compound autofluorescence 488/530 nm, at 6.6 µM, active compounds read high
# Outline: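 Probe or stimulus: JC-1 substrate omitted | Assay system: Drug-resistant CCRF-Adr cells | Compound dosing: One dose, 6.6 µM | Measure: Compound-treated cell MFI minus DMSO-treated cell MFI | Control set: DMSO-treated cell wells as background reference | Times: Compound with cells 10 min end-over-end rotation, 25 °C, immediate read | Signal: Flow cytometric MFI, 530 ± 20 nm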
compound,measurement,value
COC(=O)COc1cc(C)cc2oc(=O)c3c(c12)CCCC3,fluorescence,2.91
